Assay results as given in the EternaBench riboswitch data.

Key:
MS2 coat protein [1] = assay: apparent Kd, MS2 coat protein; higher = weaker binding; RNA-MaP array; theophylline 2 mM where present
In short: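 SNAP-549-labelled MS2 coat protein, doubled from 0.7 or 1.5 nM to 3 µM, was titrated over designs transcribed by stalled E. coli RNA polymerase on Illumina sequencing-chip clusters. Titrations were run without and then with constant ligand in 100 mM Tris-HCl pH 7.5, 80 mM KCl, 4 mM MgCl2, BSA, DTT, yeast tRNA and Tween-20. The apparent Kd is the median of filtered per-cluster fits to green signal normalised to red-channel RNA signal and control-cluster median Fmax.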

MS2 coat protein [2] = assay: apparent Kd, MS2 coat protein; higher = weaker binding; RNA-MaP array
In short: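 Apparent Kd is the median of per-cluster binding-curve fits for designed RNAs transcribed from sequenced DNA templates on an Illumina sequencing chip. The RNAs were incubated at room temperature with fluorescently labeled MS2 coat protein at 1.5 nM to 3 μM, with or without input ligand, and designs measured on fewer than 10 clusters were excluded.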

[3] = designed as: ON switch for theophylline, no ligand
[4] = ligand present: theophylline, designed as: ON switch for theophylline
[5] = designed as: OFF switch for flavin mononucleotide, no ligand
[6] = ligand present: flavin mononucleotide, designed as: OFF switch for flavin mononucleotide
[7] = designed as: ON switch for flavin mononucleotide, no ligand
[8] = ligand present: flavin mononucleotide, designed as: ON switch for flavin mononucleotide

Sequence	apparent Kd (MS2 coat protein [2]; [5]) [nM]	apparent Kd (MS2 coat protein [2]; [6]) [nM]	also measured
UUUUAACAUGAGGAUCACCCAUGUAAUGAUACCAGAGACGAAAGUCUCCCUUGGCAGCAUAAUCAUUACAUGAGAUGGAAACAUC	–	–	apparent Kd (MS2 coat protein [1]; [3]): 30.6 nM; apparent Kd (MS2 coat protein [1]; [4]): 116 nM
CCUCAUGUGGUGCUGCACAUGAGAGGUGAUACCAGCAUCGAAAGAUGCCCUUGGCAGCACCAACAUGAGGAUCACCCAUGUAAUA	–	–	apparent Kd (MS2 coat protein [1]; [3]): 57.4 nM; apparent Kd (MS2 coat protein [1]; [4]): 135 nM
AGGCAGUAGGUGAUCCACUGCCAAGGUGAUACCAGCAUCGAAAGAUGCCCUUGGCAGCACCAACAUGAGGAUCACCCAUGUAAUA	–	–	apparent Kd (MS2 coat protein [1]; [3]): 108 nM; apparent Kd (MS2 coat protein [1]; [4]): 663 nM
AUAUUAAAGAGUGAUACCAGACUACAUGAGGAUCACCCAUGUUACAUUUAAAUAUCAUUUGUCCCUUGGCAGCACAUUAAGUACA	–	–	apparent Kd (MS2 coat protein [1]; designed as: OFF switch for theophylline, no ligand): 17.4 nM; apparent Kd (MS2 coat protein [1]; ligand present: theophylline, designed as: OFF switch for theophylline): 13.3 nM
CUAAUGGUUGCAGGAUAUCGAAAACCGCACAUGAGGAUCACCCAUGUCGCUAAGCGUGACAUAGUCGAGAAGGGCAUGACAACU	37.3	14.8	–
GCUCUACAGGAGAAGGUCAUAUCAUCGGUUAUUGAAGGAUAUCCUCAAGGGACGCUGAGGCGUACAUGAGGAUCACCCAUGUCC	–	–	apparent Kd (MS2 coat protein [2]; [7]): 84.1 nM; apparent Kd (MS2 coat protein [2]; [8]): 52.2 nM
UCGCAUUCAGGAUAUACUUAAAGGUGAACUGAUCAUAGCAAACAUGAGGAUCACCCAUGUAGAAGGGAAAUAUC	99.2	72.7	–
AUUAAGUCGACAGGAUAUCCGUACUUUGAGUAAGGAGAAGGGUCUACAAAGGUACAUGAGGAUCACCCAUGUGACUUGGCCGUC	–	–	apparent Kd (MS2 coat protein [2]; [7]): 10.1 nM; apparent Kd (MS2 coat protein [2]; [8]): 7.7 nM
GAUGAGCGCACGGGAAUAAACAUGAGGAUCACCCAUGUCGUUAGAAGGGUAUUCGCCGGGACCAUACAGGAUAUAACGCGUCAC	–	–	apparent Kd (MS2 coat protein [2]; [7]): 25.7 nM; apparent Kd (MS2 coat protein [2]; [8]): 21 nM
GCACGGGCGAUCGGCACUUUUACUAAUAUACGAGGACCGGUACGGCCGCCACUCGAGCUAAGACAUGAGGAUCACCCAUGUAACG	–	–	apparent Kd (MS2 coat protein [2]; designed as: OFF switch for tryptophan, no ligand): 26.2 nM; apparent Kd (MS2 coat protein [2]; ligand present: tryptophan, designed as: OFF switch for tryptophan): 49.3 nM
AGAUCCCUGGUGAGGAUAUGUGAGACAUUCCCAGGACAGAAGGCACAUGAGGAUCACCCAUGUGUUGGGUAAUU	6.32	6.65	–
ACCGAUCGAGGAUAUACAGAACAAAAGAACAUGACGAAGAAACAUGAGGAUCACCCAUGUAGAAGGCGAAAAGA	8.58	9.05	–
GCCAAGGUAACAGGAUAUUCUAAAGACGUGAGAUACUAAAUAAACAUGAGGAUCACCCAUGUGAAGAAGAAGGGUUAAGAGUAC	15.2	12.5	–
AGUCACUUCUAGAAGGCGCGGACUUACUAGCGGCGAGGAUAUAGUAGGAACAUGAGGAUCACCCAUGUCUAUUGGGUACGGCCC	14.2	14.9	–
UAACGCCCCUUAGGAUAUCCACGUAACCCCUCCCCCGUAAGUAGAAACAUGAGGAUCACCCAUGUGGAGAAGGAAGUGACCCGC	20.8	18.9	–
GUAUGAGAAGCAUAUACAUGAGGAUCACCCAUGUCCUCAGCGGAGGAUAUGUCUUUCAGGAGUAUACAGAAGGCCGCGGAAUUC	346	260	–
AUACAAUCAGGAUAUACUAGGCGAUAACAGAUUAUGACGUCACAUGAGGAUCACCCAUGUAGAAGGGAUCAGGA	39.2	53.1	–
UAAGAGUCGGCAGGAUAUGUCCCUUGAGCGCAGACAGAAGGGCCACUAUCUUUCACAUGAGGAUCACCCAUGUCCUCCCUGGAG	49	61.6	–
GAUAGAUAUGUAAGGAUAUGUGACGCGCUUGAGAAACAGAAGGAACAUGAGGAUCACCCAUGUAGAUGUUGUGA	11.2	9.94	–
AAGCCACAUGAGGAUCACCCAUGUAAGGGUACCUGAGGAUAUCCGGCGGGACAGAAAGGAGGAGAAGGCAGAUCCA	–	–	apparent Kd (MS2 coat protein [2]; [7]): 50.2 nM; apparent Kd (MS2 coat protein [2]; [8]): 33 nM
CAUGACAUGAGGAUCACCCAUGUAUCCAGUCGAGGACCGGUACGGCCGCCACUCGGUGCCUUCAAAUUUACAGACAGGUGACAGG	–	–	apparent Kd (MS2 coat protein [2]; designed as: ON switch for tryptophan, no ligand): 33.7 nM; apparent Kd (MS2 coat protein [2]; ligand present: tryptophan, designed as: ON switch for tryptophan): 22.8 nM
CCAUUGCAUGGAGGAUAUGAGCAGUAAGUACUCUCAGAAGGCCACGGAGUAAACAAACCAUCUUACAUGAGGAUCACCCAUGUA	–	–	apparent Kd (MS2 coat protein [2]; [7]): 13 nM; apparent Kd (MS2 coat protein [2]; [8]): 7.69 nM
AACGUCAACGUAAGGAUAUGCAGUAAGAGCGACAGGCAGAAGGUACAUGAGGAUCACCCAUGUUAACAGAACGG	8.79	9.6	–
GAAAUAGUAGUUAGGAUAUGUAAUUGAAGACAUAUACAGAAGGAACAUGAGGAUCACCCAUGUAUUGGGAUGGA	196	126	–
ACACAUCCACAUGAGGAUCACCCAUGUAAACCGAAAUAGCACUAGGAUAUGGGACAAACAAUUCACCAGAAGGAGUAAAAGAAA	–	–	apparent Kd (MS2 coat protein [2]; [7]): 52.7 nM; apparent Kd (MS2 coat protein [2]; [8]): 23.8 nM
UCCUCGUUUACAUGAGGAUCACCCAUGUGCUCGUCUAAACAUUAGGAUAUCGACCCUCUGCGCAUCGAGAAGGAAUACGGCGAG	192	204	–
